ChEMBL document CHEMBL1144782, “Isoindolo[2,1-a]quinoxaline derivatives, novel potent antitumor agents with dual inhibition of tubulin polymerization and topoisomerase I” (2008)

What was measured:
Format in all cases: functional
CCRF-CEM [1] = assay: Antitumor activity against human CCRF-CEM cells
In short: (§1)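 Run by the NCI in its in vitro disease-oriented screen of about 60 human tumour cell lines. For each line it reports pGI50 (50% net growth inhibition), pTGI (total growth inhibition) and pLC50 (50% net cell death), each as –log molar concentration. Where an effect was not reached within the tested range, the highest tested concentration was used.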

[2] = Antitumor activity against human NCI-H322 cells; in short: as §1
NCI/ADR-RES = assay: Antitumor activity against human NCI/ADR-RES cells; in short: as §1
CAKI-1 = assay: Antitumor activity against human CAKI1 cells; in short: as §1
PC-3 = assay: Antitumor activity against human PC3 cells; in short: as §1
786-0 = assay: Antitumor activity against human 786-0 cells; in short: as §1
CCRF-CEM [3] = assay: Resistance index, Ratio of GI50 for human vinblastine-resistant CEM cells to GI50 for human CEM cells
SK-OV-3 = assay: Antitumor activity against human SKOV3 cells; in short: as §1
SK-MEL-28 = assay: Antitumor activity against human SKMEL28 cells; in short: as §1
SF-295 = assay: Antitumor activity against human SF295 cells; in short: as §1
SF-268 = assay: Cell viability against human SF268 cells at 10 uM
Hs-578T = assay: Antitumor activity against human HS578T cells; in short: as §1
MDA-MB-435 = assay: Antitumor activity against human MDA-MB-435 cells; in short: as §1
NCI-H460 [4] = assay: Antitumor activity against human NCI-H460 cells; in short: as §1
MCF7 [5] = assay: Resistance index, Ratio of GI50 for human multidrug-resistant MCF7 cells to GI50 for human MCF7 cells
In short: (§2)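 Growth inhibition by MTT after 72 h incubation. Resistant sublines: LoVoDoxo and MCF-7 MDR were kept in 0.1 µg/mL doxorubicin; CEMVbl-100 was selected against vinblastine. GI50 given as mean ± SEM of three independent experiments. Resistance index is resistant-line GI50 over parental GI50.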

A498 = assay: Antitumor activity against human A498 cells; in short: as §1
MCF7 [6] = assay: Cell viability against human MCF7 cells at 10 uM
MCF7 [7] = assay: Growth inhibition of human MCF7 cells after 72 hrs by MTT assay; details: MCF7, 72 h; in short: as §2
Malme-3M = assay: Antitumor activity against human MALME3M cells; in short: as §1
SN12C = assay: Antitumor activity against human SN12C cells; in short: as §1
NCI-H226 = assay: Antitumor activity against human NCI-H226 cells; in short: as §1
HOP-92 = assay: Antitumor activity against human HOP92 cells; in short: as §1
RXF 393 = assay: Antitumor activity against human RXF393 cells; in short: as §1
OVCAR-8 = assay: Antitumor activity against human OVCAR8 cells; in short: as §1
UACC-257 = assay: Antitumor activity against human UACC257 cells
In short: (§3)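 NCI 60-cell-line screen. Parameters were GI50 (50% net growth inhibition), TGI and LC50, each reported as –log molar concentration. Where an effect was not reached within the tested range, the highest tested concentration was used in the calculation.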

BT-549 = assay: Antitumor activity against human BT549 cells; in short: as §1
COLO 205 = assay: Antitumor activity against human COLO205 cells; in short: as §1
CCRF-CEM [8] = assay: Growth inhibition of human vinblastine-resistant CEM cells after 72 hrs by MTT assay; in short: as §2
IGROV-1 = assay: Antitumor activity against human IGROV1 cells; in short: as §1
TK-10 = assay: Antitumor activity against human TK10 cells; in short: as §3
UACC-62 = assay: Antitumor activity against human UACC62 cells; in short: as §3
SK-MEL-2 = assay: Antitumor activity against human SKMEL2 cells; in short: as §1
SNB-19 = assay: Antitumor activity against human SNB19 cells; in short: as §1
A549 = assay: Antitumor activity against human A549 cells; in short: as §1
HCC 2998 = assay: Antitumor activity against human HCC2998 cells; in short: as §1
HT-29 = assay: Antitumor activity against human HT29 cells; in short: as §1
NCI-H460 [9] = assay: Cell viability against human NCI-H460 cells at 10 uM
OVCAR-3 = assay: Antitumor activity against human OVCAR-3 cells; in short: as §1
NCI-H23 = assay: Antitumor activity against human NCI-H23 cells; in short: as §1
CCRF-CEM [10] = assay: Growth inhibition of human CEM cells after 72 hrs by MTT assay; in short: as §2
SW-620 = assay: Antitumor activity against human SW620 cells; in short: as §3
[11] = read-out: Log LC50 (the source's name) (converted)

Work on Cc1cc2[nH]c(=O)c3c4ccccc4cn3c2cc1C yielded a GI50 (CCRF-CEM [1]) of 10 µM, an LC50 (CCRF-CEM [1]) of 97.7 µM and a TGI (CCRF-CEM [1]; read-out: pTGI (converted)) of 30.9 µM. The GI50 [2] was 16.6 µM, the LC50 (50% net cell death) [2] was 55 µM and the TGI ([2]; read-out: pTGI (converted)) was 30.2 µM. The GI50 (NCI/ADR-RES) was 13.5 µM, the LC50 (NCI/ADR-RES) was 74.1 µM and the TGI (NCI/ADR-RES; read-out: pTGI (converted)) was 31.6 µM. For the same compound, the GI50 (CAKI-1) was 5.37 µM, the LC50 (CAKI-1) was 49 µM and the TGI (CAKI-1; read-out: pTGI (converted)) was 17.8 µM. The GI50 (PC-3) was 12 µM, the LC50 (50% net cell death) (PC-3) was 53.7 µM and the TGI (PC-3; read-out: pTGI (converted)) was 25.7 µM. For the same compound, the GI50 (786-0) was 10.7 µM, the CC50 (786-0; [11]) was 47.9 µM and the TGI (786-0; read-out: pTGI (converted)) was 22.9 µM. The RatioGI50 (CCRF-CEM [3]) was 0.97, the GI50 (SK-OV-3) was 18.2 µM and the LC50 (50% net cell kill) (SK-OV-3) was 64.6 µM. For the same compound, the TGI (SK-OV-3; read-out: pTGI (converted)) was 34.7 µM, the GI50 (SK-MEL-28) was 14.8 µM and the CC50 (SK-MEL-28; [11]) was 83.2 µM. It also gave a TGI (SK-MEL-28; read-out: pTGI (converted)) of 35.5 µM, a GI50 (SF-295) of 12.3 µM and a CC50 (SF-295; [11]) of 66.1 µM. For the same compound, the TGI (SF-295; read-out: pTGI (converted)) was 28.2 µM, the Activity (SF-268) was 0% and the GI50 (Hs-578T) was 25.1 µM. The CC50 (Hs-578T; [11]) was greater than 100 µM, the TGI (Hs-578T; read-out: pTGI (converted)) was 60.3 µM and the GI50 (MDA-MB-435) was 6.03 µM. For the same compound, the LC50 (50% net cell death) (MDA-MB-435) was 50.1 µM, the TGI (MDA-MB-435; read-out: pTGI (converted)) was 20 µM and the GI50 (NCI-H460 [4]) was 4.47 µM. The CC50 (NCI-H460 [4]; [11]) was 63.1 µM, the TGI (NCI-H460 [4]; read-out: pTGI (converted)) was 20.4 µM and the RatioGI50 (MCF7 [5]) was 1.8. The GI50 (A498) was 21.4 µM, the CC50 (A498; [11]) was 72.4 µM and the TGI (A498; read-out: pTGI (converted)) was 39.8 µM. The Activity (MCF7 [6]) was 0%, the GI50 (MCF7 [7]) was 5.1 µM and the GI50 (Malme-3M) was 22.4 µM. It also gave a CC50 (Malme-3M; [11]) of 63.1 µM, a TGI (Malme-3M; read-out: pTGI (converted)) of 37.2 µM and a GI50 (SN12C) of 6.03 µM. For the same compound, the LC50 (SN12C) was 56.2 µM, the TGI (SN12C; read-out: pTGI (converted)) was 20.4 µM and the GI50 (NCI-H226) was 15.1 µM. The LC50 (50% net cell kill) (NCI-H226) was 89.1 µM, the TGI (NCI-H226; read-out: pTGI (converted)) was 36.3 µM and the GI50 (HOP-92) was 15.5 µM. It also gave an LC50 (HOP-92) of 58.9 µM, a TGI (HOP-92; read-out: pTGI (converted)) of 30.2 µM and a GI50 (RXF 393) of 12 µM. The CC50 (RXF 393; [11]) was 63.1 µM, the TGI (RXF 393; read-out: pTGI (converted)) was 27.5 µM and the GI50 (OVCAR-8) was 7.08 µM. The LC50 (50% net cell death) (OVCAR-8) was 81.3 µM, the TGI (OVCAR-8; read-out: pTGI (converted)) was 25.7 µM and the GI50 (UACC-257) was 20.4 µM. It also gave an LC50 (UACC-257) of 63.1 µM, a TGI (UACC-257; read-out: pTGI (converted)) of 35.5 µM and a GI50 (BT-549) of 19.5 µM. It also gave an LC50 (50% net cell kill) (BT-549) of 85.1 µM, a TGI (BT-549; read-out: pTGI (converted)) of 40.7 µM and a GI50 (COLO 205) of 15.1 µM. The LC50 (COLO 205) was greater than 100 µM, the TGI (COLO 205; read-out: pTGI (converted)) was greater than 100 µM and the GI50 (CCRF-CEM [8]) was 15.1 µM. For the same compound, the GI50 (IGROV-1) was 12.3 µM, the CC50 (IGROV-1; [11]) was 57.5 µM and the TGI (IGROV-1; read-out: pTGI (converted)) was 26.9 µM. For the same compound, the GI50 (TK-10) was 20 µM, the CC50 (TK-10; [11]) was 58.9 µM and the TGI (TK-10; read-out: pTGI (converted)) was 33.9 µM. The GI50 (UACC-62) was 16.6 µM, the LC50 (UACC-62) was 60.3 µM and the TGI (UACC-62; read-out: pTGI (converted)) was 31.6 µM. The GI50 (SK-MEL-2) was 18.2 µM, the LC50 (SK-MEL-2) was 66.1 µM and the TGI (SK-MEL-2; read-out: pTGI (converted)) was 34.7 µM. For the same compound, the GI50 (SNB-19) was 16.2 µM, the CC50 (SNB-19; [11]) was 83.2 µM and the TGI (SNB-19; read-out: pTGI (converted)) was 36.3 µM. For the same compound, the GI50 (A549) was 14.8 µM, the CC50 (A549; [11]) was 95.5 µM and the TGI (A549; read-out: pTGI (converted)) was 38 µM. The GI50 (HCC 2998) was 4.07 µM, the LC50 (HCC 2998) was 50.1 µM and the TGI (HCC 2998; read-out: pTGI (converted)) was 16.6 µM. It also gave a GI50 (HT-29) of 6.03 µM, an LC50 (HT-29) greater than 100 µM and a TGI (HT-29; read-out: pTGI (converted)) greater than 100 µM. The Activity (NCI-H460 [9]) was 0%, the GI50 (OVCAR-3) was 13.8 µM and the LC50 (50% net cell death) (OVCAR-3) was 57.5 µM. The TGI (OVCAR-3; read-out: pTGI (converted)) was 28.2 µM, the GI50 (NCI-H23) was 14.8 µM and the LC50 (50% net cell kill) (NCI-H23) was 69.2 µM. The TGI (NCI-H23; read-out: pTGI (converted)) was 32.4 µM, the GI50 (CCRF-CEM [10]) was 15.5 µM and the GI50 (SW-620) was 3.8 µM. It also gave a CC50 (SW-620; [11]) greater than 100 µM and a TGI (SW-620; read-out: pTGI (converted)) of 33.1 µM.
